Assay results: paper PMC3569859 (Bioorganic & medicinal chemistry, 2008)

Test system: sodium currents expressed in rat hippocampal neurons
Type: cell-based
Conditions: cultured hippocampal neurons
Procedure, shortened: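 E18 rat hippocampal neurons were trypsin-dissociated and kept up to 4 weeks on poly-L-lysine over a glial monolayer in serum-free MEM with N2. Whole-cell clamp was done at 20–22 °C with a CsF pipette and a 30 mM NaCl bath containing Cd2+ and TEA, both pH 7.3. After 5 min at −90 mV, 25 ms steps to −10 mV were applied with P/4 leak subtraction. Test compound was superfused at 50 μM, then washed out.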

Compound | Reversibility of Na current block on washout
CC(C)c1cc(CCCCCCC(O)(C(N)=O)C(F)(F)F)cc(C(C)C)c1O (centres unmarked) [Compound 5, 2-Hydroxy-8-(4-hydroxy-3,5-diisopropyl-phenyl)-2-trifluoromethyl-octanoic acid amide] | fully reversible
CC(C)c1cc(CCCCC(O)(C(N)=O)C(F)(F)F)cc(C(C)C)c1O (centres unmarked) [Compound 4, 2-Hydroxy-6-(4-hydroxy-3,5-diisopropyl-phenyl)-2-trifluoromethyl-hexanoic acid amide] | fully reversible
